# NPY-Y1 antag: NPY-Y1 receptor antagonists, primary screen, cell-based; AID 1040, 2008; HEK293-CNG Y1 cells, membrane potential fluorescence; NPY at EC95, then isoproterenol; inhibition, % at 3.6 µM; hit rate 1% among 200,000; Neuropeptide Y receptor type 1 (Homo sapiens), P25929;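 active = inhibition above the campaign mean inhibition of all tested compounds plus 3 SD, cut at about 20% in these data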;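 also: 0% = DMSO wells given NPY plus isoproterenol and 100% = isoproterenol alone without NPY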
# Target sequence (P25929 whole entry, looked up): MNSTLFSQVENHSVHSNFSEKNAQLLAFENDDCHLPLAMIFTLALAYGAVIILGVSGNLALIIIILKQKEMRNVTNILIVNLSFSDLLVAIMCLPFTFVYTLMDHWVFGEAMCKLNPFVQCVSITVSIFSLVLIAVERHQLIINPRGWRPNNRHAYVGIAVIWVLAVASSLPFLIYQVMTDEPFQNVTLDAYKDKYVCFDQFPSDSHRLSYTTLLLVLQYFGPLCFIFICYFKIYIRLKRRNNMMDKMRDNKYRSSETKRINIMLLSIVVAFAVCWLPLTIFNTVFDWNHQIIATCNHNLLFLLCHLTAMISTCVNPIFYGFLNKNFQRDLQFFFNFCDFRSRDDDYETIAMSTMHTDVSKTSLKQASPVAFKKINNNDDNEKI
#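 material = HEK293 cells with Y1 receptor plus CNG channel | also added = NPY 25 nM then isoproterenol 1 µM plus Ro 20-1724 25 µM | schedule = dye 3 h, compound 60 min room temperature, stimulation 45 min | measured by = membrane potential fluorescence | benchmarks = high control isoproterenol alone, low control NPY with isoproterenol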
# NPY2 pot ag: NPY-Y2 potentiators or agonists, primary screen, cell-based. activation, % at 3.6 µM. Neuropeptide Y receptor type 2 (Homo sapiens), P49146. cells expressing NPY-Y2, potentiator/agonist read-out. hit rate 0.45% among 220,000; in the data active = activation above about 27%;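 also: cells stimulated with NPY near EC25 plus isoproterenol at EC100; 0% = vehicle plus submaximal agonist and 100% = vehicle plus saturating agonist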
# NPY Y2 blocker: NPY-Y2 receptor antagonists, primary screen, cell-based | Neuropeptide Y receptor type 2 (Homo sapiens), P49146 | NPY-Y2 expressing cells, antagonist mode | inhibition, % at 2.7 µM | hit rate 0.99% among 140,000 | AID 793, 2007;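 also: 0% = vehicle with agonist challenge and 100% = reference antagonist with challenge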
# NPY1 pot ag: NPY-Y1 receptor potentiators or agonists, primary screen, cell-based | hit rate 0.37% among 220,000 | NPY-Y1 expressing cells, potentiator/agonist activation | activation, % at 3.6 µM | Neuropeptide Y receptor type 1 (Homo sapiens), P25929; in the data active = activation above about 33%, passing the limit was not always enough;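 also: cells stimulated with NPY at EC10 then isoproterenol at EC100; 0% = low agonist plus stimulus and 100% = saturating agonist plus stimulus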
# EP2 antag: human EP2 receptor antagonists, primary screen, TR-FRET cAMP, C6 glioma cells. Prostaglandin E2 receptor EP2 subtype (Homo sapiens), P43116. C6 glioma cells expressing human EP2; cells stimulated with saturating PGE2. inhibition, % at 25 µM. hit rate 0.52% among 260,000. AID 1422, 2008;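 active = percent inhibition above 40 after rounding to a whole number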;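 also: rat C6 glioma host cells with rolipram phosphodiesterase inhibitor present; the protocol text gives 20 µM as final concentration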
# Target sequence (P43116 whole entry, looked up): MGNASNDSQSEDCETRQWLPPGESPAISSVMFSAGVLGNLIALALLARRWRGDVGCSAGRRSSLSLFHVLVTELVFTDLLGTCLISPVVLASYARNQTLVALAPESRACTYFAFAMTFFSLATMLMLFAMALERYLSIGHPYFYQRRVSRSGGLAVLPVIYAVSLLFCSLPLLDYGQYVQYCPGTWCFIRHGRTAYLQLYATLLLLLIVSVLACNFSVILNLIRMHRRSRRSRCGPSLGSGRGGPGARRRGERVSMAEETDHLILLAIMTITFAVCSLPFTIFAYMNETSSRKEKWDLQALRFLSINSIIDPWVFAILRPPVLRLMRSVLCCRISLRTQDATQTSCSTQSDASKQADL
# EP2 mod: EP2 receptor modulators, cAMP readout, primary screen, cell-based, HTRF cAMP, PGE2 stimulation; Prostaglandin E2 receptor EP2 subtype (Homo sapiens), P43116; EP2-expressing cells, cAMP HTRF FRET, PGE2 co-stimulation; induction, % at 25 µM; hit rate 0.83% among 260,000; AID 940, 2007;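 active = compounds whose cAMP rise, as percent of the full-agonist control response, exceeds 60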;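 also: rat C6 glioma line stably carrying human EP2 under a CMV promoter; the protocol text gives 20 µM as final concentration; 100% = response of wells given 1 µM PGE2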
# NPY-Y1 ant conf: NPY-Y1 receptor antagonists, retest of hits, confirmation, HEK293-CNG cells, membrane potential fluorescence, triplicate | shares compounds with NPY-Y1 antag | cAMP; NPY challenge against isoproterenol-raised cAMP | inhibition, % at 3.6 µM | hit rate 21% among 1,200 | AID 1254, 2008; in the data active = inhibition above about 20%;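 also: 0% = vehicle with agonist plus stimulus and 100% = stimulus alone without agonist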
# NPY2 antag ctr: NPY-Y2 receptor antagonists, selectivity check, confirmation, counter-screen for NPY-Y1 antagonist project, HEK293-CNG cells, membrane potential fluorescence, triplicate; AID 1255, 2008; antagonism; cells given NPY, then isoproterenol; shares compounds with NPY-Y1 antag; hit rate 28% among 1,200; inhibition, % at 3.6 µM;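 also: 0% = DMSO with agonist challenge and 100% = reference antagonist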
# * marks the source's active call; other numbers are inactive results; . = no result given. An excerpt weighted towards active compounds, which were near 2.8% of everything screened. Rule as the data show it, unless noted: active = inhibition above about 17%; inactive = the rest.
SMILES,NPY-Y1 antag,NPY2 pot ag,NPY Y2 blocker,NPY1 pot ag,EP2 antag,EP2 mod,NPY-Y1 ant conf,NPY2 antag ctr
Cc1cn(S(=O)(=O)c2ccc(Br)c3ccccc23)cn1,27.3*,-29.2,6.7,-21.9,6.1,13.8,9.8,6.9
CC1(C)Cc2c(sc(NC(=O)COc3cccc4ccccc34)c2C#N)C(C)(C)N1,.,-41.7,.,-47.1,10.0,-26.2,.,.
Cc1ccccc1OCC(=O)Nc1ccc2c(c1)OCCO2,.,-6.8,.,-2.4,5.0,-6.3,.,.
CCOC(=O)C[N+](C)(C)CCOC1CC2CCC1(C)C2(C)C (centres undefined),24.2*,-6.7,.,-28.2,8.6,5.9,10.1,6.1
CCC(C)(C(=O)NC1CCCCC1)N(Cc1ccco1)C(=O)Cc1cccs1 (centres undefined),71.7*,-42.6,11.7,-35.8,6.6,29.0,37.6*,13.7
COc1ccc2c(c1)C(C)=CC(C)(C)N2S(=O)(=O)c1ccc(C)cc1,36.0*,7.3,.,-1.2,13.8,60.3,18.1,15.3
CCc1n[nH]c(=S)n1/N=C/c1ccc(N(C)c2ccccc2)cc1,35.2*,-31.8,.,-15.7,7.9,58.4,18.0,10.7
COc1ccc(/C(O)=C2/C(=O)C(=O)NC2c2ccc(O)c(OC)c2)cc1 (centres undefined),.,.,.,.,6.1,2.5,.,.
Cc1cc(/C=C2/SC(=S)N(c3cccc(C(F)(F)F)c3)C2=O)c(C)n1-c1cccnc1,48.3*,6.7,13.3,-77.8,23.3,.,35.1*,24.4*
N#Cc1nc(-c2ccccc2F)oc1NCc1cccc2c1OCO2,28.3*,-52.7,14.2,-40.3,18.8,-46.0,5.7,6.8
Cc1ccc2nc3c(c(C(=O)O)c2c1)CCC3,22.1*,-1.7,7.7,-38.3,3.4,0.1,4.7,10.6
Cc1ccccc1-c1nc(CN2CCC(C(=O)NCCCN3CC(C)CC(C)C3)CC2)c(C)o1 (centres undefined),23.4*,-21.3,15.3,-77.8,2.1,-14.7,15.3,23.7*
CN1CCC(Oc2ccccc2Sc2ccc(C(F)(F)F)cc2)CC1,29.8*,-10.2,15.9,-38.4,12.1,-71.3,8.3,15.2
Cc1ccnc(SCC(=O)Nc2ccccc2F)n1,.,.,.,.,14.4,-17.8,.,.
CC(C)(C)c1csc(NC(=O)CSc2nc(-c3ccccc3)cc(=O)[nH]2)n1,.,.,.,.,2.9,-18.7,.,.
CCCCN(c1ccc(C(=O)OC)cc1)S(=O)(=O)c1ccccc1,86.3*,-14.6,.,-8.3,4.6,46.2,10.2,7.5
CN1CCC(Oc2ccc(Sc3ccccc3)cc2)CC1,6.5,7.7,7.8,-17.0,12.1,-78.4,.,.
COc1ccc(NC(=O)CSc2nnc(-c3ccccc3Br)o2)cc1,.,.,.,.,12.0,27.5,.,.
Cc1ccc(C(=O)NCCNc2nc3cc(C)c(C)cc3cc2C)cc1,32.9*,-13.9,.,-27.7,3.2,2.3,41.5*,65.1*
O=C(O)CCSc1nc2ccccc2s1,26.9*,-29.9,10.3,-36.1,2.1,26.1,7.6,6.2
Cc1nc2cc(N3CCCCC3)c(NC(=O)c3cccnc3)cc2c(=O)n1Cc1ccccc1,23.0*,-26.0,6.3,-77.4,9.1,21.9,7.8,9.5
COCCN1Cc2cccc(C(=O)Nc3cc(OC)ccc3OC)c2C1=O,34.1*,-1.8,2.8,-12.2,.,-9.1,26.6*,62.4*
Brc1ccc(C2=Nn3c(nnc3-c3n[nH]c4c3CCC4)SC2)cc1,21.9*,-39.9,15.3,-49.8,9.7,7.5,14.0,20.5*
COc1ccc(OC)c(NC(=O)CSc2nc3cc4c(cc3cc2C)OCO4)c1,.,.,.,.,15.2,19.9,.,.
CCCCCc1ccc(OCCOCCn2c[n+](C)c3ccccc32)c(CCCCC)c1,35.2*,-4.3,.,-37.9,21.7,-54.9,42.2*,22.9*
SMILES,NPY-Y1 antag,NPY2 pot ag,NPY Y2 blocker,NPY1 pot ag,EP2 antag,EP2 mod,NPY-Y1 ant conf,NPY2 antag ctr
Cc1ccnc(N2CCCC(C(=O)NC3CCC(C)CC3)C2)n1 (centres undefined),.,.,.,.,12.3,-15.6,.,.
COc1ccc(Cc2nnc3c4cnn(-c5cccc(C)c5)c4ncn23)cc1OC,.,.,.,.,10.7,-15.9,.,.
COc1ccc2cc(CN(CCO)C(=S)NCCc3ccccc3)c(=O)[nH]c2c1,.,.,.,.,14.4,-93.2,.,.
COCCCn1c(SCC(=O)Nc2ccccc2C(F)(F)F)nc2sc3c(c2c1=O)CCC3,.,.,.,.,5.6,58.9,.,.
Cc1ccc(C)c(OCC(=O)N/N=C/c2c(C)nn(-c3ccccc3)c2Cl)c1,21.1*,-17.9,11.9,-5.4,.,32.2,5.3,12.3
Cc1ccc(S(=O)(=O)CCc2nnc(NC(=O)CC3CC4CCC3C4)s2)cc1 (centres undefined),.,.,.,.,10.9,-2.5,.,.
COC(=O)c1[nH]c2c(c1C)C(=O)CCC2,30.8*,3.8,-0.5,-5.0,9.1,9.1,-3.7,2.2
Cc1oc(-c2cccc(Cl)c2)nc1CN1CCC(C(=O)NCc2ccco2)CC1,5.7,-5.3,3.1,-5.6,1.5,-6.0,.,.
CCn1c(SCCN2CCOCC2)nnc1-c1cc2ccccc2cc1O,.,.,.,.,12.1,3.4,.,.
CC(=O)/C=C/c1ccc(C)o1,-2.1,5.9,.,15.7,7.5,16.4,.,.
O=C(COc1ccc(Br)cc1CNC1CCCCC1)NCCc1ccccc1,27.0*,1.1,.,8.5,7.2,-29.1,17.9,12.6
O=S(=O)(O)c1cc(N=[N+]([O-])c2cc(S(=O)(=O)O)c3ccccc3c2)cc2ccccc12,.,.,.,.,34.7,26.3,.,.
Cc1cc(Cl)c(S(=O)(=O)N/N=C/c2ccc3c(c2)OCO3)c(Cl)c1,20.3*,-5.2,7.1,-22.5,.,-30.9,8.8,13.8
COc1cc2cc(CN(Cc3nnnn3Cc3ccccc3)C3CCCC3)c(=O)[nH]c2cc1OC,.,.,.,.,24.8,-35.4,.,.
CC1CC(C)CN(C2CCN(Cc3cccnc3)CC2)C1 (centres undefined),20.8*,7.5,1.1,-0.1,13.2,4.2,-0.2,4.2
